ATG4B inh: blocks human ATG4B protease cleavage of LC3 substrate | Q9Y4P1 | ATG4B cleavage of LC3-PLA2, NBD-HPC fluorescence, 1 h | inhibition, % at 8.33 µM | actives 0.51% (n = 340,000) | AID 504462; in the data active = inhibition above about 40%
Target sequence (Q9Y4P1 whole entry, looked up): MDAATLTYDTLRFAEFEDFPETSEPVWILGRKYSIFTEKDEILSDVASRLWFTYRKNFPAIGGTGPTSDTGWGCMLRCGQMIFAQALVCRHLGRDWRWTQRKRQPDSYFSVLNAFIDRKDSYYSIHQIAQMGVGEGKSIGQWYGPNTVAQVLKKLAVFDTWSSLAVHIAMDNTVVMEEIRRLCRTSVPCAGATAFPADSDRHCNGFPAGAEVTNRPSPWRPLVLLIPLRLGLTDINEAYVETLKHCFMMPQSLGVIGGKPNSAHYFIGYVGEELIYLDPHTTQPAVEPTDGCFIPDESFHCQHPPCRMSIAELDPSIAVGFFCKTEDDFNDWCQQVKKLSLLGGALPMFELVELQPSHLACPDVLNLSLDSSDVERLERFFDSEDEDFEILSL
MPTP block: permeability transition pore inhibition; isolated mouse mitochondria, Ca2+ swelling absorbance, 30 min; inhibition, % at 10 µM; actives 1.4% (n = 360,000); AID 602449;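 active = inhibition of 50% or more, scaled per plate between neutral and stimulator controls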
MC4R barr agon: human MC4R agonism via beta-arrestin | P32245 | U2OS MC4R beta-arrestin complementation, luminescence; percent of melanotan II response, DMSO zero | activation, % at 8.9 µM | actives 0.98% (n = 360,000);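 active = activation above a per-plate cutoff, the mean activation of sample wells on that plate plus 3 SD, cut at about 8% in these data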
Target sequence (P32245 whole entry, looked up): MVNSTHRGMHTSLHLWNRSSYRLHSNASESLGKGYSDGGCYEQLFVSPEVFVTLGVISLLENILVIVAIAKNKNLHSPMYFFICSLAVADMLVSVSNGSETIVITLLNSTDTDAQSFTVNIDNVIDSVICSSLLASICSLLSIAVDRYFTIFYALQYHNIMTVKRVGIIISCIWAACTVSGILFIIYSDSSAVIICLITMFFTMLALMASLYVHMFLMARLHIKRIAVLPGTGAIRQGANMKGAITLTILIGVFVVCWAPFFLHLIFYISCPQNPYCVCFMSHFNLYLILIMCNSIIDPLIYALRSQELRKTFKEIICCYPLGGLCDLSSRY
SMARCA2 activ: activators of SMARCA2 function | MG213 cells, MMTV-luciferase reporter, dexamethasone, overnight | activation, % at 9.1 µM | actives 1% (n = 370,000) | AID 652017; in the data active = activation above about 7.8%
MC4R antag cAMP: antagonists of human melanocortin 4 receptor (MC4R). MC4R-expressing cells, MTII-stimulated cAMP, LANCE TR-FRET. inhibition, % at 6.5 µM. actives 0.48% (n = 360,000);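 active = inhibition above its plate's cutoff, the mean of tested wells on that plate plus 3 SD, cut at about 29% in these data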
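Assay system: U2OS-MC4R stable cell line; Also added: Melanotan II; Technique: Eu-cAMP/anti-cAMP TR-FRET, emission 671 nm; Times: 30-min compound, 1-h challenge, 1-h detection, room temperature.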
ATG4B conf: ATG4B (human) inhibition, single-dose confirmed; AID 504757; actives 92% (n = 320); ATG4B protease fluorescent substrate cleavage assay; shares compounds with ATG4B inh; inhibition, % at 8.33 µM; in the data active = inhibition above about 39%
PLA2 counter: counter-screen for ATG4B inhibitors: human phospholipase A2. shares compounds with ATG4B inh. purified PLA2, NBD-C6-HPC fluorescence, 45 min. inhibition, % at 8.33 µM. actives 66% (n = 1,600). AID 588402; in the data active = inhibition above about 50%
Each line names hits and unclear results; the compound was inactive in the other large screens (follow-up assays come after a bar, where shown). In the library only some 4.1% were active in any assay of this set; here they are far more common.

Cc1ccccc1CN1CCNC(=O)C1CC(=O)NC1CCCCCCC1 (stereo not given)	none
CCc1c(C)sc(NC(=O)C2CC(c3c(F)cccc3Cl)=NO2)c1C#N (stereo not given)	none
CCc1cccc(CC)c1-n1c(SCC(=O)N2CCc3ccccc3C2)nnc1-c1cccnc1	ATG4B inh 68 | PLA2 counter 63
O=c1c2cc3cc(Cl)ccc3nc2ncn1CCc1c[nH]c2ccccc12	none (no result: ATG4B inh, MPTP block, MC4R barr agon, MC4R antag cAMP)
CC(=O)Nc1cccc(-c2nc3ccccc3[nH]2)c1	none
CC(C)CNc1cccc2c1S(=O)(=O)N(Cc1cn(Cc3ccc(C(F)(F)F)cc3)nn1)Cc1ccccc1O2	none (no result: ATG4B inh, MPTP block, MC4R barr agon, MC4R antag cAMP)
CCc1ccc(Oc2nnnn2-c2ccc(C(N)=O)cc2)cc1	ATG4B inh 60 | PLA2 counter 91
O=C(c1ccccc1)N1N=C(c2ccccc2)CC1c1cccs1 (stereo not given)	none
Cc1cccc(-c2nsc(SCC(=O)N3CCCC3)n2)c1	none
CN(C)CCCN(C(=O)c1ccc2c(c1)CCCC2)c1nc2ccc(F)cc2s1	none
Oc1c(Br)cc(Br)cc1C=Nc1ccc2c(c1)OCO2	ATG4B inh 62.8 | ATG4B conf 48.2 | PLA2 counter inactive
N#Cc1sc(C(N)=O)c(-c2ccccc2)c1-c1ccccc1	ATG4B inh 67.8 | PLA2 counter 65.6
COc1ccc(N2CCN(C(c3ccccc3)c3nnnn3C(C)(C)C)CC2)cc1 (stereo not given)	none (no result: ATG4B inh, MC4R barr agon, MC4R antag cAMP)
CN(C)c1ccc(-c2nnn(Cc3ccccc3Br)n2)cc1	ATG4B inh 41.0 | ATG4B conf 65.9 | PLA2 counter inactive
COC(=O)c1sccc1NC(=O)C1C2C=CC(C2)C1C(=O)O (stereo not given)	none
CCC(=O)NC(=S)Nc1ccc(-c2nc3ccc(C)cc3s2)cc1	none
COc1cccc(NC(=O)CN(C)C(=O)CNC(=O)c2sc3ccccc3c2Cl)c1	none
Cc1ccc(Nc2ccc(C(N)=O)cc2[N+](=O)[O-])cc1C	ATG4B inh 65 | PLA2 counter 65
CCN(CC)CCn1c(NCc2cc(OC)ccc2OC)nc2ccccc21	none
C(=N\NC1=Nc2cccc3cccc1c23)/c1ccccn1	none
COc1ccc(NC(=O)CC(C)c2ccccc2)c([N+](=O)[O-])c1 (stereo not given)	ATG4B inh 42 | PLA2 counter inactive
Cn1ccsc1=NC(=O)c1ccc(S(C)(=O)=O)cc1	none
COC(=O)CSc1nnc(-c2ccc(NS(=O)(=O)c3ccc(C)c(C)c3)cc2)o1	none (no result: ATG4B inh, MPTP block, MC4R barr agon, MC4R antag cAMP)
O=C(N[C@@H](Cc1cccnc1)C(=O)N1CCC[C@H]1C(=O)NCCc1ccccc1Cl)c1cccs1	none (no result: ATG4B inh, MPTP block, MC4R barr agon, MC4R antag cAMP)
NC(=O)c1ccc(-n2nnnc2Oc2ccc(Br)cc2)cc1	none
Cc1sc2nc(C3CC3)nc(N3CCN(C(=O)c4ccc(F)cc4)CC3)c2c1C	ATG4B inh 62.4 | PLA2 counter 77.8
Cc1ccc(-n2cc(CN3CCC(O)(c4ccccn4)CC3)c(-c3ccc(F)cc3)n2)cc1	ATG4B inh 61.2 | PLA2 counter 52.3
O=C(N/N=C/c1cc(Cl)cc([N+](=O)[O-])c1O)C1CC1	none
Cc1ccc(/C=C/C(O)=C2/C(=O)N(C)C3(C)CC2c2ccccc2O3)cc1 (stereo not given)	none
NS(=O)(=O)c1ccc(N2N=C(c3ccccc3)CC2c2ccccc2)cc1 (stereo not given)	none
CC(NC(=O)COc1ccccc1-c1ccccc1)c1ccccc1 (stereo not given)	ATG4B inh 42.2 | PLA2 counter 52.3
CC(=O)Nc1cc(C(=O)N2CCc3ccccc3C2)ccc1Sc1ccc(Cl)cc1	ATG4B inh 40 | PLA2 counter 51
C[C@@]12CCC=C[C@H]1[C@H](c1ccc3ccccc3c1Br)N(Cc1ccccc1)C2=O	ATG4B inh 50 | PLA2 counter 76
CCn1cc(C(=O)OCC(=O)OC2CC(C)CCC2C(C)C)c(=O)c2ccc(C)nc21 (stereo not given)	ATG4B inh 71 | PLA2 counter 71
Cc1ccc(C(=O)Nc2nnc(S(=O)(=O)N3CCC(C)CC3)s2)cc1	none
Cc1ccc(NC(=O)c2nc(S(=O)(=O)Cc3ccccc3)ncc2Cl)cc1	none
COc1ccc(-n2c(C)c(C(C)=O)c3cc(OCC(N)=O)ccc32)cc1	ATG4B inh 49.9 | PLA2 counter 57.9
CC(=O)c1ccc(NC(=O)CSC2=NS(=O)(=O)c3cc(Cl)ccc3N2)cc1	none
COC(=O)[C@]12C[C@H](CC(=O)NCc3cccc4ccccc34)C(=O)N(Cc3ccccc3)C1=C[C@H](C(C)C)O[C@@H]2C1CC1	none (no result: ATG4B inh, MPTP block, MC4R barr agon, MC4R antag cAMP)
O=C(CCCOc1ccc(Cl)cc1Cl)N1CCc2ccccc2C1	ATG4B inh 50 | PLA2 counter 51
CCC1=Nc2cc(C(=O)N3CCCCC3)ccc2Sc2ccc(C)cc21	ATG4B inh 52 | PLA2 counter 57
O=c1c2ccccc2nc(SCc2nnc(-c3ccccc3)o2)n1-c1ccccc1	ATG4B inh 72.3 | PLA2 counter 73.0
CC(=O)Nc1ccccc1OCC(=O)NC(C)c1ccccc1 (stereo not given)	none
CC1CC(C)CN(CCCNC(=O)c2ccc3nc(N4CCCCC4)sc3c2)C1 (stereo not given)	none
COCc1ccc(C(=O)N2CCCC(Nc3ccc(C(C)C)cc3)C2)s1 (stereo not given)	ATG4B inh 72 | PLA2 counter 76
COc1ccc(C(=O)Nc2cc(C(=O)c3ccccc3)c(C)oc2=O)cc1	ATG4B inh 44 | ATG4B conf 69 | PLA2 counter inactive
O=C(CSc1ccc2c(c1)OCCO2)Nc1ccc2c(c1)OCO2	none (no result: SMARCA2 activ)
O=C(Nc1nnc(CSCc2ccccc2F)s1)c1cccc([N+](=O)[O-])c1	ATG4B inh 50.7 | PLA2 counter 58.0
COc1ccc(C(=O)N/N=C(\C)c2ccccn2)cc1OC	none
CCC(C)N(C(=O)CNc1nnnn1-c1ccccc1)C(C)CC (stereo not given)	none (no result: ATG4B inh, MPTP block, MC4R barr agon, MC4R antag cAMP)
CC(C)(C)C(=O)Nc1nnc(CSCc2ccccc2F)s1	ATG4B inh 40.4 | ATG4B conf 58.7 | PLA2 counter inactive
CC1(Cc2ccc(C(F)(F)F)o2)C(=O)Nc2cc(-c3ccc(F)cc3F)ccc21 (stereo not given)	none (no result: ATG4B inh)
C#Cc1ccc([C@@H]2C=C(C(=O)O)O[C@H](OCC)[C@H]2CCCO)cc1	ATG4B inh 58.6 | PLA2 counter 72.4
O=C(Nc1cccc(Cl)c1N1CCCC1)c1ccco1	ATG4B inh 62.6 | PLA2 counter 67.5

Assay outcomes: PubChem BioAssay, several laboratories
